Laboratory results published in ChEMBL document CHEMBL1124626, “Inhibition of 125I-labeled ristocetin binding to Micrococcus luteus cells by the peptides related to bacterial cell wall mucopeptide precursors: quantitative structure-activity relationships” (J Med Chem, 1989).
Peptide text beside a SMILES is read from it.

tested on: Micrococcus luteus; assay: Inhibition of [125I]ristocetin binding to micrococcus luteus cell wall (UDP-N-acetylmuramylpentapeptide).; assay type: functional, organism-based
Procedure, shortened: (§1)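 Lyophilized M. luteus cells were boiled in 1% sodium lauryl sulfate, washed with water, and stored at 4 °C. Ristocetin was iodinated with 125I/I2 and purified on CM-cellulose. Duplicate tubes held 50 μg cells, 1 μg labeled antibiotic and varied N-acetyl peptide in sodium citrate buffer, pH 5.1, in 0.2 mL at room temperature. Tubes were centrifuged at 10000g for 10 min and supernatant γ-counted. Ki came from Cheng-Prusoff using the Scatchard Kd.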

Row | SMILES | Ki [µM]
1 | CC(=O)N[C@H](CC(N)=O)C(=O)O | 9000
2 | CC(=O)NCC(=O)N[C@@H](C(=O)O)C(C)C | 340
3 | CC(=O)NCC(=O)N[C@H](CC(N)=O)C(=O)O | 720
4 | CC(=O)NCC(=O)N[C@H](CO)C(=O)O | 540
5 | CC(=O)N[C@@H](C(=O)O)C(C)C | 3100
6 | CC[C@@H](C)[C@@H](NC(C)=O)C(=O)O | 2800
7 | CC(=O)NCC(=O)N[C@H](C)C(=O)O | 130
8 | CC(=O)NCC(=O)NCC(=O)O | 4600
9 | CC(=O)N[C@H](CC(C)C)C(=O)NCC(=O)NCC(=O)O | 1900
10 | CC(=O)N[C@H](CC(C)C)C(=O)O | 2800
11 | CC(=O)NC(C(=O)O)c1ccc(O)cc1 (centres undefined) | 4200
12 | C[C@@H](NC(=O)OCc1ccccc1)C(=O)O | 5100
13 | CC(=O)N[C@@H](CC(C)C)C(=O)NCC(=O)NCC(=O)O | 2000
14 | CC(=O)NCC(=O)N[C@@H](C(=O)O)[C@H](C)O | 4700
15 | CC(=O)N[C@@H](CCCCN)C(=O)N[C@H](C)C(=O)N[C@H](C)C(=O)O | 16
16 | CC(=O)NCC(=O)N[C@H](CC(=O)O)C(=O)O | 1400
17 | CC(=O)NCC(=O)NCC(=O)NCC(=O)O (Ac-Gly-Gly-Gly-OH) | 7100
18 | CC(=O)N[C@@H](Cc1ccc(O)cc1)C(=O)NCC(=O)NCC(=O)O (Ac-Tyr-Gly-Gly-OH) | 1300

tested on: Micrococcus luteus; assay: Inhibition of [125I]ristocetin binding to micrococcus luteus cells.; assay type: functional, organism-based; procedure, shortened: as §1

Row | SMILES | Ki [µM]
19 | CC(=O)N[C@H](C)C(=O)O | 3200
20 | CC(=O)N[C@H](C)C(=O)NCC(=O)O | 3100
21 | CC(=O)N[C@H](C)C(=O)N[C@H](Cc1ccccc1)C(=O)O | 8.7
22 | CC(=O)N[C@H](CC(C)C)C(=O)NCC(=O)O | 11000
23 | CC(=O)N[C@H](C)C(=O)N[C@H](C)C(=O)O | 73
24 | CC(=O)N[C@H](C)C(=O)N[C@H](C)C(=O)N[C@H](C)C(=O)O | 42
25 | CC(=O)N[C@H](Cc1ccccc1)C(=O)O | 100
26 | CC(=O)NCC(=O)N[C@H](Cc1ccccc1)C(=O)O | 9.8
27 | CSCC[C@@H](NC(C)=O)C(=O)O | 2400
28 | CC(=O)N[C@H](Cc1c[nH]c2ccccc12)C(=O)O | 160
29 | CC(=O)NCC(=O)N[C@@H](CC(C)C)C(=O)O | 590
30 | CC(=O)N[C@H](CC(C)C)C(=O)N[C@H](CC(C)C)C(=O)O | 4500
31 | CC(=O)N[C@@H](Cc1ccccc1)C(=O)NCC(=O)NCC(=O)O (Ac-Phe-Gly-Gly-OH) | 1600
32 | CC(=O)N1CCC[C@H]1C(=O)NCC(=O)NCC(=O)O (Ac-Pro-Gly-Gly-OH) | 1600
33 | CC(=O)N[C@@H](Cc1c[nH]c2ccccc12)C(=O)NCC(=O)NCC(=O)O (Ac-Trp-Gly-Gly-OH) | 1200
34 | CC(=O)NCC(=O)O [ACETURIC ACID] | 29000
